Data as given in ChEMBL document CHEMBL3593175, “Bicyclic [3.3.0]-Octahydrocyclopenta[c]pyrrolo Antagonists of Retinol Binding Protein 4: Potential Treatment of Atrophic Age-Related Macular Degeneration and Stargardt Disease” (J Med Chem, 2015).
Blank lines part the entries; values can stand above or below the molecule they belong to.

How the values were obtained:
[1] = target: T1, Retinol-binding protein 4 (Homo sapiens, UniProt P02753); test: Displacement of [3H]-retinol from RBP4 (unknown origin) by scintillation proximity assay
[2] = target: T1, Retinol-binding protein 4; test: Inhibition of retinol-induced interaction of bacterially expressed MBP-tagged RBP4 (unknown origin) with Eu3+ cryptate labeled TTR by HTRF assay
[3] = system: Rattus norvegicus; test: Tmax in Sprague-Dawley rat at 5 mg/kg, po measured on day 1 by HPLC/MS/MS method; format: ADME, organism-based; settings: in vivo
Procedure, shortened: (§1)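 Male Sprague Dawley rats (n=3) were given one 5 mg/kg oral gavage dose (1.0 mg/mL) on Day 1 in 2% Tween 80 in 0.9% saline. Plasma was sampled pre-dose and at 0.25–48 h and measured by HPLC/MS/MS. Non-compartmental analysis: Cmax and Tmax taken directly from the data; half-life from terminal regression over at least three non-zero points after Tmax.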

[4] = system: Rattus norvegicus; test: AUClast in Sprague-Dawley rat at 5 mg/kg, po by HPLC/MS/MS method; format: ADME, organism-based; set-up: dose 5 mg/kg, time 0 - last, route oral; settings: in vivo
Procedure, shortened: (§2)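 Male Sprague Dawley rats, 3 per group, single dose: 2.0 mg/kg IV tail vein (0.4 mg/mL, 5 mL/kg; 3% DMA/45% PEG300/12% ethanol/40% sterile water) or 5.0 mg/kg oral gavage (0.5 mg/mL, 10 mL/kg; 2% Tween 80 in 0.9% saline). Plasma sampled pre-dose to 48 h, assayed by HPLC/MS/MS. Non-compartmental analysis; AUC by log/linear (IV) or linear up/log down trapezoidal (PO).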

[5] = system: Rattus norvegicus; test: AUClast in Sprague-Dawley rat at 5 mg/kg, po qd administered for 7 days measured on day 7 post last dose by HPLC/MS/MS method; format: ADME, organism-based; set-up: dose 5 mg/kg, route oral, time 0 - last; settings: in vivo, 168 h
Procedure, shortened: (§3)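 Male Sprague Dawley rats (n=3) were dosed orally by gavage at 5 mg/kg (1.0 mg/mL) once daily on Days 1–7, with a vehicle group run in parallel. Plasma was taken pre-dose on Days 1–6, then pre-dose and at 0.25–48 h on Day 7, and analysed by HPLC/MS/MS. Non-compartmental PK; terminal half-life needed at least three non-zero points after Tmax.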

[6] = system: Plasma; test: Initial plasma concentration in Sprague-Dawley rat at 2 mg/kg, iv by HPLC/MS/MS method; format: ADME, organism-based; settings: in vivo; procedure, shortened: as §2
[7] = system: MDCK; test: Apparent permeability across basolateral to apical side in MDCK cells expressing MDR1; format: ADME, cell-based, Canis lupus familiaris; settings: dog
[8] = Plasma concentration in Sprague-Dawley rat at 5 mg/kg, po qd administered for 7 days measured at 48 hrs post dose on day 7 by HPLC/MS/MS method; format: ADME, organism-based; procedure, shortened: as §3
[9] = Plasma concentration in Sprague-Dawley rat at 5 mg/kg, po qd administered for 7 days measured on day 7 prior to administration of last dose by HPLC/MS/MS method; format: ADME, organism-based; procedure, shortened: as §3
[10] = target: Cytochrome P450 2C9 (Homo sapiens, UniProt P11712); test: Inhibition of CYP2C9 (unknown origin)
[11] = Plasma concentration in Sprague-Dawley rat at 5 mg/kg, po measured at 48 hrs post dose on day 1 by HPLC/MS/MS method; format: ADME, organism-based; procedure, shortened: as §1
[12] = system: Rattus norvegicus; test: Elimination half life in Sprague-Dawley rat at 5 mg/kg, po qd administered for 7 days measured on day 7 post last dose by HPLC/MS/MS method; format: ADME, organism-based; settings: in vivo, 168 h; procedure, shortened: as §3
[13] = system: Rattus norvegicus; test: Apparent terminal half life in Sprague-Dawley rat at 5 mg/kg, po by HPLC/MS/MS method; format: ADME, organism-based; settings: in vivo; procedure, shortened: as §2
[14] = system: Rattus norvegicus; test: AUC (0 to infinity) in Sprague-Dawley rat at 2 mg/kg, iv by HPLC/MS/MS method; format: ADME, organism-based; set-up: dose 2 mg/kg, route intravenous, time infinity; settings: in vivo; procedure, shortened: as §2
[15] = target: Cytochrome P450 2D6 (Homo sapiens, UniProt P10635); test: Inhibition of CYP2D6 (unknown origin); format: ADME
[16] = target: Cytochrome P450 2C19 (Homo sapiens, UniProt P33261); test: Inhibition of CYP2C19 (unknown origin); format: ADME
[17] = system: Liver microsome; test: Intrinsic clearance in human liver microsomes; format: ADME
[18] = system: Rattus norvegicus; test: Plasma clearance in Sprague-Dawley rat at 2 mg/kg, iv by HPLC/MS/MS method; format: ADME, organism-based; settings: in vivo; procedure, shortened: as §2
[19] = target: T2, Nuclear receptor subfamily 1 group I member 2 (Homo sapiens, UniProt O75469); test: Activation of human PXR; format: ADME
T2 sequence (O75469 whole entry): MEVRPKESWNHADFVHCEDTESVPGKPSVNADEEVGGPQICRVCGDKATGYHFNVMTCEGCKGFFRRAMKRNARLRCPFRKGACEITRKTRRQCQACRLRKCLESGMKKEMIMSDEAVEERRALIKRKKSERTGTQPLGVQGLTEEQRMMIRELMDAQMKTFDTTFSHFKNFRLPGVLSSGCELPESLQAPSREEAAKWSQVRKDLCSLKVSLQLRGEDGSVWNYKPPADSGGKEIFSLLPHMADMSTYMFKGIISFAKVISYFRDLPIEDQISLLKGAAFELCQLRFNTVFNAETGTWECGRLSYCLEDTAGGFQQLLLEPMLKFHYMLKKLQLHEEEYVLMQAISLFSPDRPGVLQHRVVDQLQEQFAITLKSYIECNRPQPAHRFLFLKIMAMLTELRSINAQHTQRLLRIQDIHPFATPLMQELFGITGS

[20] = system: Liver; test: Intrinsic clearance in mouse liver microsomes; format: ADME
[21] = Plasma concentration in Sprague-Dawley rat at 5 mg/kg, po qd administered for 7 days measured at 4 hrs post dose on day 7 by HPLC/MS/MS method; format: ADME, organism-based; procedure, shortened: as §3
[22] = system: Rattus norvegicus; test: Tmax in Sprague-Dawley rat at 5 mg/kg, po by HPLC/MS/MS method; format: ADME, organism-based; settings: in vivo; procedure, shortened: as §2
[23] = Kinetic solubility in phosphate buffered saline at pH 7.4; format: physicochemical; settings: buffer
[24] = system: Rattus norvegicus; test: Volume of distribution at steady state in Sprague-Dawley rat at 2 mg/kg, iv by HPLC/MS/MS method; format: ADME, organism-based; settings: in vivo; procedure, shortened: as §2
[25] = system: Rattus norvegicus; test: AUClast in Sprague-Dawley rat at 5 mg/kg, po measured on day 1 by HPLC/MS/MS method; format: ADME, organism-based; set-up: dose 5 mg/kg, time 0 - last, route oral; settings: in vivo; procedure, shortened: as §1
[26] = system: Rattus norvegicus; test: Elimination half life in Sprague-Dawley rat at 5 mg/kg, po measured on day 1 by HPLC/MS/MS method; format: ADME, organism-based; settings: in vivo; procedure, shortened: as §1
[27] = system: Rattus norvegicus; test: Cmax in Sprague-Dawley rat at 5 mg/kg, po qd administered for 7 days measured on day 7 post last dose by HPLC/MS/MS method; format: ADME, organism-based; set-up: dose 5 mg/kg, route oral; settings: in vivo, 168 h; procedure, shortened: as §3
[28] = system: Liver microsome; test: Intrinsic clearance in rat liver microsomes; format: ADME
[29] = system: Rattus norvegicus; test: Cmax in Sprague-Dawley rat at 5 mg/kg, po by HPLC/MS/MS method; format: ADME, organism-based; set-up: dose 5 mg/kg, route oral; settings: in vivo; procedure, shortened: as §2
[30] = system: Rattus norvegicus; test: Decrease in RBP4 level in Sprague-Dawley rat plasma at 5 mg/kg, po qd administered for 7 days measured on day 7 post last dose relative to vehicle-treated control; format: functional; set-up: scale not given: the % may be the effect or the level left
Procedure, shortened: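 Male Sprague Dawley rats received 5 mg/kg or vehicle by oral gavage once daily for 7 days, 3 per group. Whole blood clotted 30 min at room temperature, then was centrifuged at 2000g for 15 min at 4°C. Serum RBP4 was measured by dual ELISA kit per the manufacturer's instructions.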

[31] = system: MDCK; test: Apparent permeability across apical to basolateral side in MDCK cells expressing MDR1; format: ADME, cell-based, Canis lupus familiaris; settings: dog
[32] = system: Rattus norvegicus; test: AUC (0 to infinity) in Sprague-Dawley rat at 5 mg/kg, po by HPLC/MS/MS method; format: ADME, organism-based; set-up: dose 5 mg/kg, time infinity, route oral; settings: in vivo; procedure, shortened: as §2
[33] = target: Voltage-gated inwardly rectifying potassium channel KCNH2 (Homo sapiens, UniProt Q12809); test: Inhibition of human ERG expressed in HEK293 cells by patch clamp assay; format: cell-based
[34] = Intrinsic clearance in cynomolgus monkey liver microsomes; format: ADME, Macaca fascicularis
[35] = Metabolic stability in human liver microsomes assessed as compound remaining at 10 uM after 30 mins; format: ADME; settings: read-out: Stability
[36] = system: Rattus norvegicus; test: Apparent terminal half life in Sprague-Dawley rat at 2 mg/kg, iv by HPLC/MS/MS method; format: ADME, organism-based; settings: in vivo; procedure, shortened: as §2
[37] = Metabolic stability in rat liver microsomes assessed as compound remaining at 10 uM after 30 mins; format: ADME; settings: read-out: Stability
[38] = system: Rattus norvegicus; test: Tmax in Sprague-Dawley rat at 5 mg/kg, po qd administered for 7 days measured on day 7 post last dose by HPLC/MS/MS method; format: ADME, organism-based; settings: in vivo, 168 h; procedure, shortened: as §3
[39] = system: Rattus norvegicus; test: Cmax in Sprague-Dawley rat at 5 mg/kg, po measured on day 1 by HPLC/MS/MS method; format: ADME, organism-based; set-up: dose 5 mg/kg, route oral; settings: in vivo; procedure, shortened: as §1
[40] = system: Rattus norvegicus; test: Decrease in RBP4 level in Sprague-Dawley rat plasma at 5 mg/kg, po relative to vehicle-treated control; format: functional; set-up: scale not given: the % may be the effect or the level left
Procedure, shortened: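 Male Sprague-Dawley rats were dosed by oral gavage at 10 mL/kg, with 2% Tween 80 in 0.9% saline as vehicle, […]. A vehicle-dosed group served as control. Whole blood was clotted for 30 min at room temperature, then centrifuged at 2000g for 15 min at 4°C to give serum. Serum RBP4 was measured by dual ELISA.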

[41] = system: Rattus norvegicus; test: Oral bioavailability in Sprague-Dawley rat at 5 mg/kg by HPLC/MS/MS method; format: ADME, organism-based; settings: in vivo; procedure, shortened: as §2
[42] = system: Rattus norvegicus; test: AUClast in Sprague-Dawley rat at 2 mg/kg, iv by HPLC/MS/MS method; format: ADME, organism-based; set-up: dose 2 mg/kg, time 0 - last, route intravenous; settings: in vivo; procedure, shortened: as §2
[43] = system: Plasma; test: Protein binding in rat plasma; format: ADME, cell-free
[44] = target: Cytochrome P450 3A4 (Homo sapiens, UniProt P08684); test: Inhibition of CYP3A4 (unknown origin); format: ADME
Cytochrome P450 3A4, sequence (P08684 whole entry): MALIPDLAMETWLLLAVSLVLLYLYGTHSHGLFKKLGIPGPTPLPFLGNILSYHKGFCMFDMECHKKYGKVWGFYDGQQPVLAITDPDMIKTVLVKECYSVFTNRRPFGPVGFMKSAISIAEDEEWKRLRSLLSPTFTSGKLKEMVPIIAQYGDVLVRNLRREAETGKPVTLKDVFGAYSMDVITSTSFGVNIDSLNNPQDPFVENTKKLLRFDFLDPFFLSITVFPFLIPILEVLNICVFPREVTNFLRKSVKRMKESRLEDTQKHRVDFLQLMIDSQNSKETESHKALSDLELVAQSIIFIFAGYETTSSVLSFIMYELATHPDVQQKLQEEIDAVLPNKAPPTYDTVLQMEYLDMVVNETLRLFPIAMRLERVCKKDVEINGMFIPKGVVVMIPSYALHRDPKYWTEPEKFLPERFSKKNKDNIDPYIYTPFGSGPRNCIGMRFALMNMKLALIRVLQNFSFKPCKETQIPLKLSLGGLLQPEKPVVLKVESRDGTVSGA

Cytochrome P450 2D6, sequence (P10635 whole entry): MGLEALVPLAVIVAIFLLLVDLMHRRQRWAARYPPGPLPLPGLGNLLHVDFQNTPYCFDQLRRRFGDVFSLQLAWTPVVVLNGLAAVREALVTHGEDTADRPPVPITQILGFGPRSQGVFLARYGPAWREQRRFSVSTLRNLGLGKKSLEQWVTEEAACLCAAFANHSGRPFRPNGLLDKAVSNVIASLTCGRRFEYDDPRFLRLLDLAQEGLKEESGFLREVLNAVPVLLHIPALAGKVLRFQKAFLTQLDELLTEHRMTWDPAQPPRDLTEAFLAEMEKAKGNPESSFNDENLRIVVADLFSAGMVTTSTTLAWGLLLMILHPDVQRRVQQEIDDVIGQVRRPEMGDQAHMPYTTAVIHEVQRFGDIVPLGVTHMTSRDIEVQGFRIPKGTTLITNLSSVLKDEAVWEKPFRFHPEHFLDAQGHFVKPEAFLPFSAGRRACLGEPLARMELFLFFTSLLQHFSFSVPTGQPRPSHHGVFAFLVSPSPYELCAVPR
Voltage-gated inwardly rectifying potassium channel KCNH2, sequence (Q12809 whole entry): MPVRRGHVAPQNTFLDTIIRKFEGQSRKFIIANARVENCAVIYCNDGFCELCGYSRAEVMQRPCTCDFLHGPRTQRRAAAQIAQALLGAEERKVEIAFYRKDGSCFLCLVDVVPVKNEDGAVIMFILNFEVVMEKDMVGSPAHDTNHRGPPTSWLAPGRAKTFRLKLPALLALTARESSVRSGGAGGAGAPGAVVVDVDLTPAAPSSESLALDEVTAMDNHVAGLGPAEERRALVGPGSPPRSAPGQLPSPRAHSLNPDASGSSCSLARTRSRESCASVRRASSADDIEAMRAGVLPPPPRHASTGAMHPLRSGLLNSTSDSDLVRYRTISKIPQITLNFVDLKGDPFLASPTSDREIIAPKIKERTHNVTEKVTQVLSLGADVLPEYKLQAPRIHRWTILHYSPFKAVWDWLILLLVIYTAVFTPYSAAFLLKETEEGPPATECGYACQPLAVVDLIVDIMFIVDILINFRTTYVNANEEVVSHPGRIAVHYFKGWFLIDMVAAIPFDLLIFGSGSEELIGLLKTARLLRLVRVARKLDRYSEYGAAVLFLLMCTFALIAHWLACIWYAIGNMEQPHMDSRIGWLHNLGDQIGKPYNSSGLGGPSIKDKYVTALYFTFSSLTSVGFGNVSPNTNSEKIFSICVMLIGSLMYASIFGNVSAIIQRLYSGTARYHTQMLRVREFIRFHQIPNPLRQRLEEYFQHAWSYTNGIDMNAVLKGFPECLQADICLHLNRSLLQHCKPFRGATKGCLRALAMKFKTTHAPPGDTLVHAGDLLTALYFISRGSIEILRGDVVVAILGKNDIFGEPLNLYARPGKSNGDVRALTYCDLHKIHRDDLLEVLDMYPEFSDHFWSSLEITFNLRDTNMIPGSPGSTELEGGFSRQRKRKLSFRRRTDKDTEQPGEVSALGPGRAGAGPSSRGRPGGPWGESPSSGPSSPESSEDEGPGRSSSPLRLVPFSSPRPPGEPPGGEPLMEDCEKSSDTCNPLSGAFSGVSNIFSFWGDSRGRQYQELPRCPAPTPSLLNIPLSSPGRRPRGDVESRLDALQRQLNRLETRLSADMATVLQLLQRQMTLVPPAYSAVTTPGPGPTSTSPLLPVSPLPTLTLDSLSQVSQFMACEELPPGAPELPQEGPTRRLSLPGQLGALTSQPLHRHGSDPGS
Cytochrome P450 2C9, sequence (P11712 whole entry): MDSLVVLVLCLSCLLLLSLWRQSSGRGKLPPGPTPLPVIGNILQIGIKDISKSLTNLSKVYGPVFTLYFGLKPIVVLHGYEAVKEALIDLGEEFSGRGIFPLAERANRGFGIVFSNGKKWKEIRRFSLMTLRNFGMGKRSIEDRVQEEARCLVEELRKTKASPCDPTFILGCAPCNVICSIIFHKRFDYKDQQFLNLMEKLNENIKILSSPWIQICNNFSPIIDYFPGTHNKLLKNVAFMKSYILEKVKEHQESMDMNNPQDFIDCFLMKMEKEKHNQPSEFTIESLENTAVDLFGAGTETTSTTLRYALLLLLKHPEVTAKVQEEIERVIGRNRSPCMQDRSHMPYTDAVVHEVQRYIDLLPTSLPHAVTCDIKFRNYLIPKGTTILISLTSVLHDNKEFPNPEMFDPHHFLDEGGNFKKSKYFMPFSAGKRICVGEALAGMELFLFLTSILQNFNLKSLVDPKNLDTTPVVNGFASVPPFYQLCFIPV
Cytochrome P450 2C19, sequence (P33261 whole entry): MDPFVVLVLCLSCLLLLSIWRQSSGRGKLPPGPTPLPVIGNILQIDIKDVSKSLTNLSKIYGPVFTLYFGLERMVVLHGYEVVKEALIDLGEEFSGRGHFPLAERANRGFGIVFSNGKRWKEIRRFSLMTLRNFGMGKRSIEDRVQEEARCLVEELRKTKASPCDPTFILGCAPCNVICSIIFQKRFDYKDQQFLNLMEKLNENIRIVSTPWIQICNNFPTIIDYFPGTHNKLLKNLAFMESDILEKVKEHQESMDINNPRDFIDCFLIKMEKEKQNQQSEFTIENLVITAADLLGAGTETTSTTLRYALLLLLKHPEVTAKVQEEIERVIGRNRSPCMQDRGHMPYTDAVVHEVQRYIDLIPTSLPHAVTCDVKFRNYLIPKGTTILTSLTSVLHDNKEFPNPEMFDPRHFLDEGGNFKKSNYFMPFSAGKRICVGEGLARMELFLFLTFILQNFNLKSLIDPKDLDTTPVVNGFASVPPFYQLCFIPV

IC50 [1]: 3.3 nM
IC50 [2]: 248 nM
Structure (SMILES): Cc1cc(C(N)=O)nc(N2C[C@H]3C[C@@H](c4ccccc4C(F)(F)F)C[C@H]3C2)n1

Structure (SMILES): Cc1cc(C(=O)O)nc(N2C[C@H]3C[C@@H](c4ccccc4C(F)(F)F)C[C@H]3C2)n1
Tmax [3]: 2.75 h
AUClast [4]: 2011 µM·h
AUClast [5]: 6380 ng·h/mL
C0 [6]: 58.6 µM
Papp [7]: 82.2 ×10⁻⁶ cm/s
concentration at 48 h [8]: 97.1 µM
concentration at 168 h [9]: 148 µM
IC50 [10]: > 34000 nM
concentration at 48 h [11]: 20 µM
beta t1/2 [12]: 49.4 h
betat1/2(app) [13]: 38.8 h
AUC [14]: 1017 µM·h
IC50 [15]: > 34000 nM
IC50 [16]: > 34000 nM
CLH [17]: < 0.7 microL/ml/min
CL [18]: 5.06 mL/h/kg
Activity [19]: Not Active
CLH [20]: < 0.7 microL/ml/min
concentration at 4 h [21]: 179 µM
Tmax [22]: 2.67 h
Kinetic_solubility [23]: > 100 µM
Vdss [24]: 0.156 L/kg
AUClast [25]: 1695 µM·h
beta t1/2 [26]: 31.9 h
Cmax [27]: 183 µM
CLH [28]: < 0.7 microL/ml/min
Cmax [29]: 62.2 µM
Activity [30]: 95%
Papp [31]: 74.7 ×10⁻⁶ cm/s
AUC [32]: 3636 µM·h
IC50 [33]: > 30000 nM
CLH [34]: 0.7 microL/ml/min
remaining at 0.5 h, 10 µM [35]: 94%
betat1/2(app) [36]: 22 h
remaining at 0.5 h, 10 µM [37]: 93%
Tmax [38]: 2.17 h
Cmax [39]: 66.5 µM
Activity [40]: 85%
F [41]: 143%
AUClast [42]: 795 µM·h
PPB [43]: 99.4%
IC50 [44]: > 34000 nM

IC50 [1]: 51.8 nM
IC50 [2]: 821 nM
Structure (SMILES): Cc1cc(C(=O)O)nc(N2C[C@H]3C[C@@H](c4cnccc4C(F)(F)F)C[C@H]3C2)n1

IC50 [1]: 31.1 nM
IC50 [2]: 719 nM
Structure (SMILES): Cc1cc(C(=O)O)nc(N2C[C@H]3C[C@@H](c4cccnc4C(F)(F)F)C[C@H]3C2)n1
